This is an account of results in ChEMBL document CHEMBL1800016, “Novel thiazolidinedione derivatives with anti-obesity effects: dual action as PTP1B inhibitors and PPAR-γ activators” (Bioorg Med Chem Lett, 2010).

Assay [1] deals with Mus musculus. The experiment in a line: Antidiabetic activity in high fat diet-fed diabetic C57BL/6J Jms Slc mouse model assessed as normalization of blood glucose level at 2.6 mg/day administered with food for 4 weeks measured 60 mins after last dose by glucose tolerance test. The assay is classed as functional, organism-based. The gist of the method:
(§1)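 Mice were male C57BL/6J Jms Slc, 5 wk old after 1 wk acclimatization. They were fed a 45%-fat HFD for 8 wk, then HFD with compound mixed in (1.0 g/kg diet, about 2.6 mg/day/mouse, 78 mg/day/kg) for 4 wk. Each mouse was fasted 6 h from the start of the light cycle and fasting glucose was measured. Glucose 1.0 g/kg was then given i.p., with readings at 60 and 90 min.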

Assay [2] is described as follows: Selectivity ratio of IC50 for TC-PTP to IC50 for PTP1B.
Assay [3] deals with T1, Tyrosine-protein phosphatase non-receptor type 1 (Homo sapiens) (UniProt P18031).
T1 sequence (whole entry): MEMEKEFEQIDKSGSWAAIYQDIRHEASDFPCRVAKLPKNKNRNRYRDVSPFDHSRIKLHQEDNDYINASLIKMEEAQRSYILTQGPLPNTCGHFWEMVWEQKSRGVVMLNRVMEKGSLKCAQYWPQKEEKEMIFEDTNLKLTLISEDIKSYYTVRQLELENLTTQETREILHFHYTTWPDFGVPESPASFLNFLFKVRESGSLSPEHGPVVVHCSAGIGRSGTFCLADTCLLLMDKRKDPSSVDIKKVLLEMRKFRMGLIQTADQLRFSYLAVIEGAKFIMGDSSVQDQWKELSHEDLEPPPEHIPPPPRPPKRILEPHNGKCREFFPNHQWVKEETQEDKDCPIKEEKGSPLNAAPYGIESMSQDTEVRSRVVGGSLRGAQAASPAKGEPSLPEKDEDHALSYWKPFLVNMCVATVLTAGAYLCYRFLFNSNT
Put plainly: Mixed type inhibition of PTP1B expressed in Escherichia coli.

In assay [4] the test system is Mus musculus. The experiment in a line: Antidiabetic activity in high fat diet-fed diabetic C57BL/6J Jms Slc mouse model assessed as normalization of blood glucose level at 2.6 mg/day administered with food for 4 weeks measured 90 mins after last dose by glucose tolerance test. The assay is classed as functional, organism-based. The procedure, abridged:
as §1

The target of assay [5] is Tyrosine-protein phosphatase non-receptor type 6 (Homo sapiens, UniProt P29350). The experiment in a line: Inhibition of catalytic domain of SHP-1 expressed in Escherichia coli assessed as p-nitrophenol release from pNPP substrate preincubated for 10 mins. The procedure, abridged:
(§2)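 IC50 values against the PTP panel, with enzymes prepared as described in the supplementary material. Values are means ± SD of two or more experiments.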

Assay [6] is described as follows: Inhibition of YOP assessed as p-nitrophenol release from pNPP substrate preincubated for 10 mins. The gist of the method:
as §2

A short description of assay [7]: Selectivity ratio of IC50 for membrane proximal catalytic domain of LAR-D1 to IC50 for PTP1B.
Assay [8] relates to Mus musculus. Put plainly: Antiobesity activity in high fat diet-fed diabetic C57BL/6J Jms Slc mouse model assessed as decrease in epididymal fat at 2.6 mg/day administered with food for 4 weeks. The assay is classed as functional. The gist of the method: (§3)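 DIO male C57BL/6J Jms Slc mice were fed a 45%-fat HFD for 8 wk, then HFD with 0.1% w/w compound in feed (about 2.6 mg/day/mouse) for 4 wk. A 10%-fat LFD lean group ran throughout. Measures were weight gain, feed efficiency (weight gain/kcal ×100), and epididymal and retroperitoneal fat pad weights. n = 8/group; mean ± SEM; one-way ANOVA.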

Assay [9] deals with Mus musculus. Put plainly: Antiobesity activity in high fat diet-fed diabetic C57BL/6J Jms Slc mouse model assessed as decrease in non-esterified free fatty acid level in serum at 2.6 mg/day administered with food for 4 weeks. The assay is classed as functional. The gist of the method: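 DIO mice were fed HFD for 8 wk, then HFD containing 0.1% w/w compound (about 2.6 mg/day/mouse) for 4 wk. At the end of feeding, mice were deprived of food overnight. Serum total cholesterol, triglyceride and NEFA were then measured. Values are mean ± SEM.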

In assay [10] the test system is Mus musculus. The experiment in a line: Antiobesity activity in high fat diet-fed diabetic C57BL/6J Jms Slc mouse model assessed as reduction in body weight at 2.6 mg/day administered with food for 4 weeks. The assay is classed as functional. The procedure, abridged: as §3
Assay [11] has as its target Receptor-type tyrosine-protein phosphatase F (Homo sapiens, UniProt P10586). Put plainly: Inhibition of membrane proximal catalytic domain of LAR-D1 assessed as p-nitrophenol release from pNPP substrate preincubated for 10 mins. The gist of the method:
as §2

Assay [12] relates to Mus musculus. Put plainly: Antidiabetic activity in high fat diet-fed diabetic C57BL/6J Jms Slc mouse model assessed as normalization of fasting blood glucose level measured after 6 hrs of fasting at 2.6 mg/day administered with food for 4 weeks measured 90 mins after last dose by glucose tolerance test. The assay is classed as functional, organism-based. The gist of the method: as §1

Assay [13] addresses T2, Tyrosine-protein phosphatase non-receptor type 2 (Homo sapiens, UniProt P17706).
T2 sequence (P17706 whole entry): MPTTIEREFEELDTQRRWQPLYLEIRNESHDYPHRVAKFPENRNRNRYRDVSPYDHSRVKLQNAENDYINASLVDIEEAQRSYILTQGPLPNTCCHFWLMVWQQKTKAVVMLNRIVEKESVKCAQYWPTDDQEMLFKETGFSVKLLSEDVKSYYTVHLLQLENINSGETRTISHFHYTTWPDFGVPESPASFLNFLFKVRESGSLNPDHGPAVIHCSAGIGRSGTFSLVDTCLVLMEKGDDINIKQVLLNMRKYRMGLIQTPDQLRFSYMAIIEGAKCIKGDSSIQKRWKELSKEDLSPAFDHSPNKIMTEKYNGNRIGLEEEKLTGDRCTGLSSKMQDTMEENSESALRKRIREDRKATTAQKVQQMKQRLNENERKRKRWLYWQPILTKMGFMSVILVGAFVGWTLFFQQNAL
The experiment in a line: Inhibition of TC-PTP assessed as p-nitrophenol release from pNPP substrate preincubated for 10 mins. The procedure, abridged: as §2

For assay [14], the target named is T3, Peroxisome proliferator-activated receptor gamma (Homo sapiens, UniProt P37231).
T3 sequence (P37231 whole entry): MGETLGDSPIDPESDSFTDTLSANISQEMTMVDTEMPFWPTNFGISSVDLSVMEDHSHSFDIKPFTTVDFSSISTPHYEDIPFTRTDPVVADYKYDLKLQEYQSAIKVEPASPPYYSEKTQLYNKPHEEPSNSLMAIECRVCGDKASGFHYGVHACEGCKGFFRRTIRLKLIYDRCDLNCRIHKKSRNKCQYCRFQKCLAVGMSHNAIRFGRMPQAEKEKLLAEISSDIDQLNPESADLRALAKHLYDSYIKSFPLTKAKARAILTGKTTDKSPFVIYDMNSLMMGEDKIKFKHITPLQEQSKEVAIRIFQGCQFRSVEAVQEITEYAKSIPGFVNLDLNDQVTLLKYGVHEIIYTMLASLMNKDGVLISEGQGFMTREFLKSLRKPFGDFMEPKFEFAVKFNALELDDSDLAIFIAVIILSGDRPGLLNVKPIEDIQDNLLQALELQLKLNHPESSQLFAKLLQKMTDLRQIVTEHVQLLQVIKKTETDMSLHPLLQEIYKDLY
The experiment in a line: Agonist activity at PPARgamma expressed in HepG2 cells co-expressing PPRE assessed as transcriptional activation after 24 hrs by luciferase reporter gene assay. The assay is classed as functional, cell-based. The procedure, abridged: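 HepG2 cells were transfected with a PPRE-driven luciferase reporter plus CMV-βGal. The basic luciferase reporter without a PPRE site served as the negative control. Compounds were added 6 h after transfection. Cells were lysed 24 h later. Luciferase activity was read on a luminometer and normalized to β-galactosidase for transfection efficiency. Two independent experiments; error as SEM.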
In general terms: Reporter assays use an easily measured gene product as a stand-in for the process of interest.

SMILES strings stand for the structures. Active and inactive are the calls of the source. The calls are words filed in the database; no cut-off is given here. A value given as a limit tells only on which side of the number the result lay.

The term IC50 denotes the concentration that inhibits the measured activity by half. As usually defined, the EC50 is the concentration that produces a half-maximal response.

Tyrosine-protein phosphatase non-receptor type 6, sequence (P29350 whole entry, the tested form may be a part): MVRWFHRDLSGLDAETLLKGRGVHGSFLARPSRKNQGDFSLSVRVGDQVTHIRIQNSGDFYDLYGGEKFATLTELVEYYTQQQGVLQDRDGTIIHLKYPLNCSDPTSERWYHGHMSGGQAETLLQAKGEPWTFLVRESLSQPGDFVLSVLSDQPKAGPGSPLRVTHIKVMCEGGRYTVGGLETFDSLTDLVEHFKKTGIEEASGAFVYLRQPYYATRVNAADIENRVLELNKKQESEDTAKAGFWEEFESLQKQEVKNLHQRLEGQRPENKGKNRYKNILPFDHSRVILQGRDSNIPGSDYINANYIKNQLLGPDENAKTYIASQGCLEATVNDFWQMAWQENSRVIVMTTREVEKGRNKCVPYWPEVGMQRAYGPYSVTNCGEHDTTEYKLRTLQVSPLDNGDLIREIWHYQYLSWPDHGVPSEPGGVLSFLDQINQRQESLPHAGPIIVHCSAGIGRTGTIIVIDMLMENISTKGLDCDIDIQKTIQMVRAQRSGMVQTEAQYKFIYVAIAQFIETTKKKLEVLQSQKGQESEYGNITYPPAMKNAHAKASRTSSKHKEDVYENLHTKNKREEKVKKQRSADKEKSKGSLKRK
Receptor-type tyrosine-protein phosphatase F, sequence (P10586 whole entry, the tested form may be a part): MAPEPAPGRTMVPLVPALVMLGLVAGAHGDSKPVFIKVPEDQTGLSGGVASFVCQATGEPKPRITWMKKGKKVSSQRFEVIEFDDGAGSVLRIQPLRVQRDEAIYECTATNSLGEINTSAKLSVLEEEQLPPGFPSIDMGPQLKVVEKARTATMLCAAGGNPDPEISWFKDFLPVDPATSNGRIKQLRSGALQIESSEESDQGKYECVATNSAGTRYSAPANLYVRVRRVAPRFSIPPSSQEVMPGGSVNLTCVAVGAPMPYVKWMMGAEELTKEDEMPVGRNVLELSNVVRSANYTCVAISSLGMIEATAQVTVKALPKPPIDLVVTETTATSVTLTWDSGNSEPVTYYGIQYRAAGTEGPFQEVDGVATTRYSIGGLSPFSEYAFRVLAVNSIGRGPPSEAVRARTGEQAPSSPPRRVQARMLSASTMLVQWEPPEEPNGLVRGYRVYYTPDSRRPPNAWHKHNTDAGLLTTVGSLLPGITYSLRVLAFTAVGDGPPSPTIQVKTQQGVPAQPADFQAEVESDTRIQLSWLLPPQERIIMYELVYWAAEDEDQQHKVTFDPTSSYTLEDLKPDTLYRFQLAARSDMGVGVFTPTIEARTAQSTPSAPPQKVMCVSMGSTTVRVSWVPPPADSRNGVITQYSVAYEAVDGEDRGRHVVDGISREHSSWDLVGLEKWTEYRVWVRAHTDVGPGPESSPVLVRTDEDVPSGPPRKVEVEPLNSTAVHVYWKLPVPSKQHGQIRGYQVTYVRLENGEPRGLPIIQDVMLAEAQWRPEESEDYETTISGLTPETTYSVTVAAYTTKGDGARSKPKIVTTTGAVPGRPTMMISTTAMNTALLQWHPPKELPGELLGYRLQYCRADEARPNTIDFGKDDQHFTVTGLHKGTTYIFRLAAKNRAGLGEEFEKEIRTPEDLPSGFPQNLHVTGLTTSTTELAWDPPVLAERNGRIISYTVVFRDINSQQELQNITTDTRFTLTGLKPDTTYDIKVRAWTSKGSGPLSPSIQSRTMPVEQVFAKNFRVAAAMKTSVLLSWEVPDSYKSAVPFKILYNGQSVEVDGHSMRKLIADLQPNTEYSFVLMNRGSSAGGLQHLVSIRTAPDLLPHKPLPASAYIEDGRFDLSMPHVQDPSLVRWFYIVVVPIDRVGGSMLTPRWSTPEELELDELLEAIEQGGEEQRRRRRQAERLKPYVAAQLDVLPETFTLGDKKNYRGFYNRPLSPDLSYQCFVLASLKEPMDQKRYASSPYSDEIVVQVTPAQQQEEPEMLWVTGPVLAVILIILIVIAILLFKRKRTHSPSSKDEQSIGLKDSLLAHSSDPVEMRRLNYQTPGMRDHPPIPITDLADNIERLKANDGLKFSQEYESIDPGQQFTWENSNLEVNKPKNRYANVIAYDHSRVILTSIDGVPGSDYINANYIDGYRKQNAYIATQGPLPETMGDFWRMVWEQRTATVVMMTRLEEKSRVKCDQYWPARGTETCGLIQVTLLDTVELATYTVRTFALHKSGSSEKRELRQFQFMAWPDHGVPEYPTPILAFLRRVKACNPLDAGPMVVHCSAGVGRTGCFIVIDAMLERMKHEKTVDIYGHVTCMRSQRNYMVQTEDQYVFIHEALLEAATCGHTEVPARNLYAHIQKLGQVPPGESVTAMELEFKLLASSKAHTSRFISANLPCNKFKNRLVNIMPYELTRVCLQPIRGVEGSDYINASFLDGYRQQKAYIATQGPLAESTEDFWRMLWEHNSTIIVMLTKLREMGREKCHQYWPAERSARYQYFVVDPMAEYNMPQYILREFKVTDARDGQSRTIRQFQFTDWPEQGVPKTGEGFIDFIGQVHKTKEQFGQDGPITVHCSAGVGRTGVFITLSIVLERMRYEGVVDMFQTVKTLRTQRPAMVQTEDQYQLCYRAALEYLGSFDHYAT

For the molecule `Cc1ccc(S(=O)(=O)Oc2cc(OCc3ccc(C(F)(F)F)cc3)c(/C=C3\SC(=O)NC3=O)cc2Br)cc1`, the outcome in the assay on Mus musculus [1] and in the assay with Mus musculus [4] was Active. In addition, the Ratio IC50 in assay [2] and in assay [7] was greater than 10 in each case. Further, in assay [3], the inhibition entry is “Active”. The IC50 was 3 µM in [5], 3.9 µM in assay [6], greater than 100 µM in assay [11] and 19 µM in assay [13]. Also, the Activity in the assay on Mus musculus [8] stood at 1.29 g; in the assay with Mus musculus [9] it was 0.2 mM; in the assay with Mus musculus [10], 2 g. The result in the assay with Mus musculus [12] was inactive. Further, the half-maximal effective concentration (EC50) in assay [14] was 0.34 µM.
